Reference: ChEMBL document CHEMBL1833791, “Synthesis and biological evaluation of α,β-unsaturated lactones as potent immunosuppressive agents” (Bioorg Med Chem Lett, 2011)
Active and inactive are the calls of the source. The rule behind the calls is not given here.

Key:
Jurkat [1] = experiment: Immunosuppressive activity in human Jurkat T cells assessed as inhibition of PMA-induced IL-2 production at 10 uM after 13 hrs by ELISA relative to control; assay type: functional
Outline: (§1)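 Jurkat T lymphocytes at 1 × 10^6 cells/mL were given compound at 1 μM or 10 μM final, then stimulated with 5 nM ionomycin plus 500 nM PMA for 13 h at 37 °C. Cells were spun down and supernatant IL-2 was measured by sandwich ELISA (anti-human IL-2 capture, biotinylated anti-human IL-2 detection). Values are % inhibition versus DMSO negative control, from at least three experiments.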

Jurkat [2] = experiment: Immunosuppressive activity in human Jurkat T cells assessed as inhibition of PMA-induced IL-2 production at 1 uM after 13 hrs by ELISA relative to control; assay type: functional; outline: as §1
Jurkat [3] = experiment: Immunosuppressive activity in human Jurkat T cells assessed as inhibition of PMA-induced IL-2 production after 13 hrs by ELISA; assay type: functional, cell-based

| SMILES | inhibition at 10 µM (Jurkat [1]) [%] | inhibition at 1 µM (Jurkat [2]) [%] | IC50 (Jurkat [3]) [nM] | inhibition (Jurkat [2]) | inhibition (Jurkat [1]) |
| --- | --- | --- | --- | --- | --- |
| COc1ccc(C2CC=CC(=O)O2)cc1 (centres undefined) | 87.2 | 39.8 | – | – | – |
| O=C1C=CCC(c2ccccc2)O1 (centres undefined) | 82.6 | 89.7 | 166 | – | – |
| COc1cccc(C2CC=CC(=O)O2)c1 (centres undefined) | 90.4 | – | – | inactive | – |
| O=C1C=CCC(c2ccc(OCc3ccccc3)cc2)O1 (centres undefined) | 98.9 | 28 | – | – | – |
| O=C1C=CCC(c2cccs2)O1 (centres undefined) | 59.6 | – | – | inactive | – |
| Cc1cccc(C2CC=CC(=O)O2)c1 (centres undefined) | 64.5 | 47.9 | – | – | – |
| O=C1C=CCC(c2ccsc2)O1 (centres undefined) | 46.2 | – | – | inactive | – |
| O=C1C=CCC(c2cc3ccccc3o2)O1 (centres undefined) | 100 | 100 | 66.9 | – | – |
| O=C1C=CCC(c2csc3ccccc23)O1 (centres undefined) | 100 | 77.1 | 908 | – | – |
| O=C1C=CCC(c2ccc3ccccc3c2)O1 (centres undefined) | 97.2 | 37.5 | – | – | – |
| O=C1C=CCC(CC23CC4CC(CC(C4)C2)C3)O1 (centres undefined) | 100 | 57.4 | 1570 | – | – |
| Cc1ccc(C2CC=CC(=O)O2)c2ccccc12 (centres undefined) | 100 | 57.4 | – | – | – |
| O=C1C=CCC(c2cccc3ccccc23)O1 (centres undefined) | 100 | 72.5 | – | – | – |
| O=C1C=CCC(c2ccnc3ccccc23)O1 (centres undefined) | 100 | 27.8 | – | – | – |
| O=C1C=CCC(/C=C/c2ccccc2)O1 (centres undefined) | 90.1 | 12.7 | – | – | – |
| O=C1C=CCC(c2ccco2)O1 (centres undefined) | 21.7 | – | – | inactive | – |
| O=C1C=CCC(c2ccoc2)O1 (centres undefined) | – | – | – | inactive | inactive |
| O=C1C=CCC(c2cnc3ccccc3c2)O1 (centres undefined) | 98.7 | 41.5 | – | – | – |
| Cc1ccc(C2CC=CC(=O)O2)cc1 (centres undefined) | 80.6 | 89 | 142 | – | – |
| O=C1C=CCC(Cc2ccc3ccccc3c2)O1 (centres undefined) | 100 | 67.7 | 396 | – | – |
| O=C1C=CCC(C(c2ccccc2)c2ccccc2)O1 (centres undefined) | 89.2 | 18.7 | – | – | – |
| Cc1ccc2ccccc2c1C1CC=CC(=O)O1 (centres undefined) | 75.5 | 6.4 | – | – | – |
| Cc1ccccc1C1CC=CC(=O)O1 (centres undefined) | 86.1 | 15.2 | – | – | – |
| COc1ccccc1C1CC=CC(=O)O1 (centres undefined) | 89.2 | 11 | – | – | – |
